ChEMBL document CHEMBL1914394, “Synthesis and spectroscopic characterization of 4-butoxyethoxy-N-octadecyl-1,8-naphthalimide as a new fluorescent probe for the determination of proteins” (Bioorg Med Chem Lett, 2011)

Assays:
Albumin [1] = biological target: T1, Albumin (Bos taurus, UniProt P02769); test: Binding affinity to bovine serum albumin assessed as quenching constant at pH 7.4 at 298K by fluorescence spectroscopic analysis; type: ADME; settings: cattle, isolated protein
How it was run: (§1)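 Quenching series of BSA with rising BON levels in HCl–Tris pH 7.4, run at four temperatures. KSV comes from the F0/F versus [BON] Stern–Volmer plot. The bimolecular quenching rate constant is calculated as Kq = KSV/τ0, with a biopolymer fluorescence lifetime τ0 of 10^-8 s.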

Albumin [2] = biological target: T1, Albumin; test: Binding affinity to bovine serum albumin assessed as stem-volmer quenching constant at pH 7.4 at 293K by fluorescence spectroscopic analysis; type: ADME; settings: cattle, isolated protein
How it was run: (§2)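 BSA intrinsic fluorescence titrated with increasing BON in HCl–Tris buffer, pH 7.4, at each of four temperatures. F0/F (without/with BON) plotted against BON concentration; the Stern–Volmer quenching constant KSV is taken from the linear fit.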

Albumin [3] = biological target: T1, Albumin; test: Binding affinity to bovine serum albumin assessed as decrease in fluorescence intensity at 1.5 x 10^-5 mol/L at pH 7.4 by fluorescence spectroscopy in presence of Zn2+ cations; type: ADME; settings: cattle, isolated protein, pH 7.4, 15 µM
How it was run: (§3)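 Fluorescence of the BON–BSA system in HCl–Tris pH 7.4 recorded with each interfering ion or amino acid added at different concentrations. Excitation 373 nm; emission scanned 390–550 nm; intensity change noted.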

Albumin [4] = biological target: T1, Albumin; test: Binding affinity to bovine serum albumin assessed as decrease in fluorescence intensity at 1.5 x 10^-5 mol/L at pH 7.4 by fluorescence spectroscopy in presence of SO42+ anions; type: ADME; settings: cattle, isolated protein, pH 7.4, 15 µM; how it was run: as §3
Albumin [5] = biological target: T1, Albumin; test: Binding affinity to bovine serum albumin assessed as decrease in fluorescence intensity at 1.5 x 10^-5 mol/L at pH 7.4 by fluorescence spectroscopy in presence of glycine; type: ADME; settings: cattle, isolated protein, pH 7.4, 15 µM; how it was run: as §3
Albumin [6] = biological target: T1, Albumin; test: Binding affinity to bovine serum albumin assessed as decrease in fluorescence intensity at 1.5 x 10^-5 mol/L at pH 7.4 by fluorescence spectroscopy in presence of Cu2+ cations; type: ADME; settings: cattle, isolated protein, pH 7.4, 15 µM; how it was run: as §3
Albumin [7] = biological target: T1, Albumin; test: Binding affinity to bovine serum albumin assessed as decrease in fluorescence intensity at 1.5 x 10^-5 mol/L at pH 7.4 by fluorescence spectroscopy in presence of Ca2+ cations; type: ADME; settings: cattle, isolated protein, pH 7.4, 15 µM; how it was run: as §3
Albumin [8] = biological target: T1, Albumin; test: Binding affinity to bovine serum albumin assessed as binding constant at pH 7.4 at 308K by fluorescence spectroscopic analysis; type: ADME; settings: cattle, isolated protein
How it was run: (§4)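 BSA fluorescence quenched by BON in HCl–Tris, pH 7.4, at four temperatures. Binding constants come from fitting the quenching data to the modified Stern–Volmer equation.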

Albumin [9] = biological target: T1, Albumin; test: Binding affinity to bovine serum albumin assessed as binding constant at pH 7.4 at 303K by fluorescence spectroscopic analysis; type: ADME; settings: cattle, isolated protein; how it was run: as §4
Albumin [10] = biological target: T1, Albumin; test: Binding affinity to bovine serum albumin assessed as decrease in fluorescence intensity peak2 at 1.71 x 10^-5 mol/L at pH 7.4 at 293K by three-dimensional fluorescence spectroscopy analysis; type: ADME; parameters: scale not given: the % may be the effect or the level left; settings: cattle, isolated protein, pH 7.4, 17.1 µM
Albumin [11] = biological target: T1, Albumin; test: Binding affinity to bovine serum albumin assessed as stem-volmer quenching constant at pH 7.4 at 303K by fluorescence spectroscopic analysis; type: ADME; settings: cattle, isolated protein; how it was run: as §2
Albumin [12] = biological target: T1, Albumin; test: Binding affinity to bovine serum albumin assessed as decrease in fluorescence intensity at 1.5 x 10^-5 mol/L at pH 7.4 by fluorescence spectroscopy in presence of Mg2+ cations; type: ADME; settings: cattle, isolated protein, pH 7.4, 15 µM; how it was run: as §3
Albumin [13] = biological target: T1, Albumin; test: Binding affinity to bovine serum albumin assessed as decrease in fluorescence intensity at 1.5 x 10^-5 mol/L at pH 7.4 by fluorescence spectroscopy in presence of Cr3+ cations; type: ADME; settings: cattle, isolated protein, pH 7.4, 15 µM; how it was run: as §3
Albumin [14] = biological target: T1, Albumin; test: Binding affinity to bovine serum albumin assessed as decrease in fluorescence intensity at 1.5 x 10^-5 mol/L at pH 7.4 by fluorescence spectroscopy in presence of PO42+ anions; type: ADME; settings: cattle, isolated protein, pH 7.4, 15 µM; how it was run: as §3
Albumin [15] = biological target: T1, Albumin; test: Binding affinity to bovine serum albumin assessed as decrease in fluorescence intensity at 1.5 x 10^-5 mol/L at pH 7.4 by fluorescence spectroscopy in presence of Fe3+ cations; type: ADME; settings: cattle, isolated protein, pH 7.4, 15 µM; how it was run: as §3
Albumin [16] = biological target: T1, Albumin; test: Binding affinity to bovine serum albumin assessed as decrease in fluorescence intensity at 1.5 x 10^-5 mol/L at pH 7.4 by fluorescence spectroscopy in presence of tyrosine; type: ADME; settings: cattle, isolated protein, pH 7.4, 15 µM; how it was run: as §3
Albumin [17] = biological target: T1, Albumin; test: Binding affinity to bovine serum albumin assessed as decrease in fluorescence intensity at 1.5 x 10^-5 mol/L at pH 7.4 by fluorescence spectroscopy in presence of Ni2+ cations; type: ADME; settings: cattle, isolated protein, pH 7.4, 15 µM; how it was run: as §3
Albumin [18] = biological target: T1, Albumin; test: Binding affinity to bovine serum albumin assessed as stem-volmer quenching constant at pH 7.4 at 298K by fluorescence spectroscopic analysis; type: ADME; settings: cattle, isolated protein; how it was run: as §2
Albumin [19] = biological target: T1, Albumin; test: Binding affinity to bovine serum albumin assessed as decrease in fluorescence intensity peak1 at 1.71 x 10^-5 mol/L at pH 7.4 at 293K by three-dimensional fluorescence spectroscopy analysis; type: ADME; parameters: scale not given: the % may be the effect or the level left; settings: cattle, isolated protein, pH 7.4, 17.1 µM
Albumin [20] = biological target: T1, Albumin; test: Binding affinity to bovine serum albumin assessed as decrease in fluorescence intensity at 1.5 x 10^-5 mol/L at pH 7.4 by fluorescence spectroscopy in presence of lysine; type: ADME; settings: cattle, isolated protein, pH 7.4, 15 µM; how it was run: as §3
Albumin [21] = biological target: T1, Albumin; test: Binding affinity to bovine serum albumin assessed as decrease in fluorescence intensity at 1.5 x 10^-5 mol/L at pH 7.4 by fluorescence spectroscopy in presence of tryptophane; type: ADME; settings: cattle, isolated protein, pH 7.4, 15 µM; how it was run: as §3
Albumin [22] = biological target: T1, Albumin; test: Binding affinity to bovine serum albumin assessed as stem-volmer quenching constant at pH 7.4 at 308K by fluorescence spectroscopic analysis; type: ADME; settings: cattle, isolated protein; how it was run: as §2
Albumin [23] = biological target: T1, Albumin; test: Binding affinity to bovine serum albumin assessed as binding constant at pH 7.4 at 298K by fluorescence spectroscopic analysis; type: ADME; settings: cattle, isolated protein; how it was run: as §4
Albumin [24] = biological target: T1, Albumin; test: Binding affinity to bovine serum albumin assessed as decrease in fluorescence intensity at 10^-5 mol/L at pH 7.4 at 298K by fluorescence spectroscopy in presence of warfarin; type: ADME; parameters: scale not given: the % may be the effect or the level left; settings: cattle, isolated protein, pH 7.4, 10 µM
How it was run: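 Site-marker displacement by fluorescence titration: BON and BSA held at a 10:1 molar ratio, then warfarin added stepwise to the mixture. Excitation 280 nm; emission recorded 290–400 nm.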

Albumin [25] = biological target: T1, Albumin; test: Binding affinity to bovine serum albumin assessed as quenching constant at pH 7.4 at 293K by fluorescence spectroscopy; settings: cattle, isolated protein
Albumin [26] = biological target: T1, Albumin; test: Binding affinity to bovine serum albumin assessed as decrease in fluorescence intensity at 1.5 x 10^-5 mol/L at pH 7.4 by fluorescence spectroscopy in presence of Na+ cations; type: ADME; settings: cattle, isolated protein, pH 7.4, 15 µM; how it was run: as §3
Albumin [27] = biological target: T1, Albumin; test: Binding affinity to bovine serum albumin assessed as decrease in fluorescence intensity at 1.5 x 10^-5 mol/L at pH 7.4 by fluorescence spectroscopy in presence of K+ cations; type: ADME; settings: cattle, isolated protein, pH 7.4, 15 µM; how it was run: as §3
Albumin [28] = biological target: T1, Albumin; test: Binding affinity to bovine serum albumin assessed as quenching constant at pH 7.4 at 308K by fluorescence spectroscopic analysis; type: ADME; settings: cattle, isolated protein; how it was run: as §1
Albumin [29] = biological target: T1, Albumin; test: Binding affinity to bovine serum albumin assessed as decrease in fluorescence intensity at 1.5 x 10^-5 mol/L at pH 7.4 by fluorescence spectroscopy in presence of Pb2+ cations; type: ADME; settings: cattle, isolated protein, pH 7.4, 15 µM; how it was run: as §3
Albumin [30] = biological target: T1, Albumin; test: Binding affinity to bovine serum albumin assessed as decrease in fluorescence intensity at 1.5 x 10^-5 mol/L at pH 7.4 by fluorescence spectroscopy in presence of Mn2+ cations; type: ADME; settings: cattle, isolated protein, pH 7.4, 15 µM; how it was run: as §3
Albumin [31] = biological target: T1, Albumin; test: Binding affinity to bovine serum albumin assessed as decrease in fluorescence intensity at 1.5 x 10^-5 mol/L at pH 7.4 by fluorescence spectroscopy in presence of Cl- anions; type: ADME; settings: cattle, isolated protein, pH 7.4, 15 µM; how it was run: as §3
Albumin [32] = biological target: T1, Albumin; test: Binding affinity to bovine serum albumin assessed as quenching constant at pH 7.4 at 303K by fluorescence spectroscopic analysis; type: ADME; settings: cattle, isolated protein; how it was run: as §1
Albumin [33] = biological target: T1, Albumin; test: Binding affinity to bovine serum albumin assessed as decrease in fluorescence intensity at 1.5 x 10^-5 mol/L at pH 7.4 by fluorescence spectroscopy in presence of Br- anions; type: ADME; settings: cattle, isolated protein, pH 7.4, 15 µM; how it was run: as §3
Albumin [34] = biological target: T1, Albumin; test: Binding affinity to bovine serum albumin assessed as decrease in fluorescence intensity at 1.5 x 10^-5 mol/L at pH 7.4 by fluorescence spectroscopy in presence of proline; type: ADME; settings: cattle, isolated protein, pH 7.4, 15 µM; how it was run: as §3
Albumin [35] = biological target: T1, Albumin; test: Binding affinity to bovine serum albumin assessed as quenching constant at pH 7.4 at 293K by fluorescence spectroscopic analysis; type: ADME; settings: cattle, isolated protein; how it was run: as §1
Albumin [36] = biological target: T1, Albumin; test: Binding affinity to bovine serum albumin assessed as binding constant at pH 7.4 at 293K by fluorescence spectroscopic analysis; type: ADME; settings: cattle, isolated protein; how it was run: as §4
Albumin [37] = biological target: T1, Albumin; test: Binding affinity to bovine serum albumin assessed as decrease in fluorescence intensity at 1.5 x 10^-5 mol/L at pH 7.4 by fluorescence spectroscopy in presence of Mo6+ cations; type: ADME; settings: cattle, isolated protein, pH 7.4, 15 µM; how it was run: as §3

T1 sequence (P02769 whole entry): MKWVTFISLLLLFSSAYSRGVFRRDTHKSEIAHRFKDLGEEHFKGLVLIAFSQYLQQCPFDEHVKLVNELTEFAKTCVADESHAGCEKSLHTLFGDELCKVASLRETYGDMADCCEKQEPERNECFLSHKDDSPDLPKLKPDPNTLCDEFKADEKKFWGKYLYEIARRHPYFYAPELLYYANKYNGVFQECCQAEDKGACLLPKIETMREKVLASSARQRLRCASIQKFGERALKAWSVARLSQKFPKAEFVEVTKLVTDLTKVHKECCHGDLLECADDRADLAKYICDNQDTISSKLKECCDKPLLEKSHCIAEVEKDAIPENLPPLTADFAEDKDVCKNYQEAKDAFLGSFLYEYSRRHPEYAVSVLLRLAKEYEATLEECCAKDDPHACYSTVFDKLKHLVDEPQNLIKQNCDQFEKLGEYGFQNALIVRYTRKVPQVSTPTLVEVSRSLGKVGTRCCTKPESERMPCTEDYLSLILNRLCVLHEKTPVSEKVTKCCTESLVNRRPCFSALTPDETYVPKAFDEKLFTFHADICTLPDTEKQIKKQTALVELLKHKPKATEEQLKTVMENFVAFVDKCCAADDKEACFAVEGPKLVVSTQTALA

Compound: CCCCCCCCCCCCCCCCCCN1C(=O)c2cccc3c(OCCOCCCC)ccc(c23)C1=O
- Kq (Albumin [1]): 9.03 ×10¹¹ L/mol/s
- KSV (Albumin [2]): 9.4 ×10³ L/mol
- Activity (Albumin [3]): Not Active
- Activity (Albumin [4]): Active
- Activity (Albumin [5]): Active
- Activity (Albumin [6]): Not Active
- Activity (Albumin [7]): Not Active
- Kb (Albumin [8]): 1.77 ×10³ L/mol
- Kb (Albumin [9]): 2.12 ×10³ L/mol
- Activity (Albumin [10]): 37.24%
- KSV (Albumin [11]): 8.76 ×10³ L/mol
- Activity (Albumin [12]): Not Active
- Activity (Albumin [13]): Not Active
- Activity (Albumin [14]): Active
- Activity (Albumin [15]): Not Active
- Activity (Albumin [16]): Active
- Activity (Albumin [17]): Not Active
- KSV (Albumin [18]): 9.03 ×10³ L/mol
- Activity (Albumin [19]): 25.16%
- Activity (Albumin [20]): Active
- Activity (Albumin [21]): Active
- KSV (Albumin [22]): 8.54 ×10³ L/mol
- Kb (Albumin [23]): 2.82 ×10³ L/mol
- Activity (Albumin [24]): 42%
- Activity (Albumin [25]): Active
- Activity (Albumin [26]): Not Active
- Activity (Albumin [27]): Not Active
- Kq (Albumin [28]): 8.54 ×10¹¹ L/mol/s
- Activity (Albumin [29]): Not Active
- Activity (Albumin [30]): Not Active
- Activity (Albumin [31]): Active
- Kq (Albumin [32]): 8.76 ×10¹¹ L/mol/s
- Activity (Albumin [33]): Active
- Activity (Albumin [34]): Active
- Kq (Albumin [35]): 9.4 ×10¹¹ L/mol/s
- Kb (Albumin [36]): 3.89 ×10³ L/mol
- Activity (Albumin [37]): Not Active
